One may read the inhibition in vivo as the change of the read-out against control, counted positive when it falls.

The test system of experiment [1] is Rattus norvegicus. The experiment can be described thus: Antidiabetic activity in streptozotocin-induced NIDDM Wistar albino rat model assessed as inhibition of rise of blood glucose level at 20 mg/kg, po administered 15 mins prior to glucose challenge measured after 90 mins of glucose loading by glucose oxidase-peroxidase colorimetric method. The experiment is classed as functional. The method, boiled down:
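n2-STZ model: STZ 100 mg/kg in fresh 0.1 M citrate pH 4.5 given i.p. to 2-day-old pups (6–8 g), weaned for 4 weeks. Diabetic rats had fasting glucose >140 mg/dl and >200 mg/dl 2 h after oral glucose. Overnight-fasted groups of six got a 1% CMC suspension p.o. 15 min before glucose 2 g/kg p.o. GOD-POD at 505 nm before and at 90 min; reduction set against the control rise.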

Experiment [2] relates to Rattus norvegicus. Briefly: Antidiabetic activity in normal Wistar albino rat assessed as inhibition of rise of blood glucose level at 20 mg/kg, po administered 15 mins prior to glucose challenge measured after 90 mins of glucose loading by glucose oxidase-peroxidase colorimetric method. The experiment is classed as functional. Put shortly: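 Wistar albino rats of either sex (160–200 g), fasted overnight, in groups of six. Dosed p.o. at 10 ml/kg, suspended in 1% CMC in distilled water; vehicle controls. Glucose 2 g/kg p.o. given 15 min after dosing. Retro-orbital blood taken just before and 90 min after glucose; glucose read by GOD-POD quinoneimine at 505 nm. Percent reduction taken against the control rise, set as 100%.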

As to `CCCNC(=O)NS(=O)(=O)c1ccc(-n2nc(-c3ccc(C)cc3)ccc2=O)cc1`, the inhibition in vivo at 20 mg/kg worked out at 109% in the experiment with Rattus norvegicus [1] and 80.5% with Rattus norvegicus [2].
With `Cc1ccc(-c2ccc(=O)n(-c3ccc(S(=O)(=O)NC(=O)NC4CCCCC4)cc3)n2)cc1`, the inhibition in vivo at 20 mg/kg in the experiment on Rattus norvegicus [1] is 110%; with Rattus norvegicus [2] it was 79.9%.
Take `CCCCNC(=O)NS(=O)(=O)c1ccc(-n2nc(-c3ccccc3)ccc2=O)cc1`: the values for the inhibition in vivo at 20 mg/kg in the experiment with Rattus norvegicus [1] and in the experiment on Rattus norvegicus [2] were 111% and 67.4%, respectively.
With `O=C(NC1CCCCC1)NS(=O)(=O)c1ccc(-n2nc(-c3ccc(Cl)cc3)ccc2=O)cc1`, the inhibition in vivo at 20 mg/kg came to 114% in the experiment with Rattus norvegicus [1] and 59% in the experiment with Rattus norvegicus [2].
For `CCCNC(=O)NS(=O)(=O)c1ccc(-n2nc(-c3ccc(Cl)cc3)ccc2=O)cc1`, the values for the inhibition in vivo at 20 mg/kg with Rattus norvegicus [1] and in the experiment on Rattus norvegicus [2] were 122% and 74.3%, respectively.
`O=C(NCc1ccccc1)NS(=O)(=O)c1ccc(-n2nc(-c3ccc(Cl)cc3)ccc2=O)cc1`: the inhibition in vivo at 20 mg/kg in the experiment with Rattus norvegicus [1] is 111%; with Rattus norvegicus [2], 61.6%.
With `CCCCNC(=O)NS(=O)(=O)c1ccc(-n2nc(-c3ccc(OC)cc3)ccc2=O)cc1`, the figures for the inhibition in vivo at 20 mg/kg with Rattus norvegicus [1] and with Rattus norvegicus [2] were 25.6% and 43.7%, respectively.
Take `CCCCNC(=O)NS(=O)(=O)c1ccc(-n2nc(-c3ccc(C)cc3)ccc2=O)cc1`: the figures for the inhibition in vivo at 20 mg/kg in the experiment on Rattus norvegicus [1] and in the experiment with Rattus norvegicus [2] were 109% and 86.6%, respectively.
Consider `O=C(NC1CCCCC1)NS(=O)(=O)c1ccc(-n2nc(-c3ccccc3)ccc2=O)cc1`, for which the inhibition in vivo at 20 mg/kg with Rattus norvegicus [1] came out at 86.2%; with Rattus norvegicus [2] it was 52.1%.
On the same counts, the results for `CCCCNC(=O)NS(=O)(=O)c1ccc(-n2nc(-c3ccc(Cl)cc3)ccc2=O)cc1` are 100% and 66%.
Turning to `Cc1cc(-c2ccc(=O)n(-c3ccc(S(=O)(=O)NC(=O)NC4CCCCC4)cc3)n2)ccc1Cl`, the inhibition in vivo at 20 mg/kg amounted to 55.2% with Rattus norvegicus [1] and 62.1% in the experiment on Rattus norvegicus [2].
`Cc1ccc(-c2ccc(=O)n(-c3ccc(S(=O)(=O)NC(=O)NCc4ccccc4)cc3)n2)cc1`: the inhibition in vivo at 20 mg/kg was found to be 119% in the experiment on Rattus norvegicus [1] and 64.9% with Rattus norvegicus [2].
Regarding `CCCNC(=O)NS(=O)(=O)c1ccc(-n2nc(-c3ccccc3)ccc2=O)cc1`, the inhibition in vivo at 20 mg/kg in the experiment on Rattus norvegicus [1] stood at 125%; in the experiment on Rattus norvegicus [2], 77.2%.
The matching figures for `Cc1ccc(S(=O)(=O)NC(=O)NN2CC3CCCC3C2)cc1` (stereo not drawn) [GLICLAZIDE]: 107% and 135%.

Values taken from ChEMBL document CHEMBL1158383, “Synthesis and blood glucose lowering effect of novel pyridazinone substituted benzenesulfonylurea derivatives” (2009).
